The test system of one data set is MDCK. Kind of data set: Cytotoxicity against MDCK cells assessed as effect on cell viability at 50 uM measured after 36 hrs by CellTiter-Glo assay. Format: cell-based, Canis lupus familiaris. The conditions noted are these: dog. Summed up: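 MDCK cells (1 × 10⁴ per well) left to adhere 24 h at 37 °C, 5% CO₂. Medium then replaced with fresh medium containing compound at 50 μM, in triplicate. Controls received medium with 1% DMSO. Plates incubated 36 h at 37 °C, 5% CO₂, then viability read by CellTiter-Glo luminescence.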
A general note: In ATP-based viability assays light output follows the ATP content of the culture.

The next data set deals with Influenza A virus. Kind of data set: Antiviral activity against Influenza A virus (A/WSN/33(H1N1)) infected in MDCK cells assessed as reduction in virus-induced cytopathic effect at 50 uM after 40 hrs by CellTiter-Glo assay. The class given is functional, organism-based. To be noted: A/WSN/1933(H1N1). The method in brief:
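MDCK cells seeded, grown overnight, then infected with A/WSN/33 (H1N1) at MOI 0.1 in DMEM with 1% FBS, 2 μg/mL TPCK-treated trypsin and test compound (final DMSO 1%). Compounds screened at a single 50 μM concentration. Incubation 40 h, then viability read by CellTiter-Glo luminescence. Oseltamivir positive control, DMSO negative control. Virus stock titres determined in MDCK cells by Reed and Muench.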
(Damage to the host cells serves as the signal in cytopathic effect assays.)

Each structure is given as a SMILES string. Active and inactive are the calls of the source. The calls are words filed in the database; no cut-off is given here.

The values below come from ChEMBL document CHEMBL4400530, “Synthesis and structure-activity relationship studies of water-soluble β-cyclodextrin-glycyrrhetinic acid conjugates as potential anti-influenza virus agents” (Eur J Med Chem, 2019).

Take `CC(=O)OC[C@H]1O[C@@H]2O[C@H]3[C@H](OC(C)=O)[C@@H](OC(C)=O)[C@@H](O[C@H]4[C@H](OC(C)=O)[C@@H](OC(C)=O)[C@@H](O[C@H]5[C@H](OC(C)=O)[C@@H](OC(C)=O)[C@@H](O[C@H]6[C@H](OC(C)=O)[C@@H](OC(C)=O)[C@@H](O[C@H]7[C@H](OC(C)=O)[C@@H](OC(C)=O)[C@@H](O[C@H]8[C@H](OC(C)=O)[C@@H](OC(C)=O)[C@@H](O[C@H]1[C@H](OC(C)=O)[C@H]2OC(C)=O)O[C@@H]8COC(C)=O)O[C@@H]7COC(C)=O)O[C@@H]6COC(C)=O)O[C@@H]5Cn1cc(-c2ccc(NC(=O)[C@@]5(C)CC[C@]6(C)CC[C@]7(C)C(=CC(=O)[C@@H]8[C@@]9(C)CC[C@H](O)C(C)(C)[C@@H]9CC[C@]87C)[C@@H]6C5)cc2)nn1)O[C@@H]4COC(C)=O)O[C@@H]3COC(C)=O`: the Activity result in the data set on MDCK is “Non-Toxic”.
With `CC(=O)OC[C@H]1O[C@@H]2O[C@H]3[C@H](OC(C)=O)[C@@H](OC(C)=O)[C@@H](O[C@H]4[C@H](OC(C)=O)[C@@H](OC(C)=O)[C@@H](O[C@H]5[C@H](OC(C)=O)[C@@H](OC(C)=O)[C@@H](O[C@H]6[C@H](OC(C)=O)[C@@H](OC(C)=O)[C@@H](O[C@H]7[C@H](OC(C)=O)[C@@H](OC(C)=O)[C@@H](O[C@H]8[C@H](OC(C)=O)[C@@H](OC(C)=O)[C@@H](O[C@H]1[C@H](OC(C)=O)[C@H]2OC(C)=O)O[C@@H]8COC(C)=O)O[C@@H]7COC(C)=O)O[C@@H]6COC(C)=O)O[C@@H]5Cn1cc(CN2CCN(CCNC(=O)[C@@]5(C)CC[C@]6(C)CC[C@]7(C)C(=CC(=O)[C@@H]8[C@@]9(C)CC[C@H](O)C(C)(C)[C@@H]9CC[C@]87C)[C@@H]6C5)CC2)nn1)O[C@@H]4COC(C)=O)O[C@@H]3COC(C)=O`, the result in the data set with Influenza A virus was inactive. Moreover, the Activity entry in the data set with MDCK was “Non-Toxic”.
As to `CC(=O)OC[C@H]1O[C@@H]2O[C@H]3[C@H](OC(C)=O)[C@@H](OC(C)=O)[C@@H](O[C@H]4[C@H](OC(C)=O)[C@@H](OC(C)=O)[C@@H](O[C@H]5[C@H](OC(C)=O)[C@@H](OC(C)=O)[C@@H](O[C@H]6[C@H](OC(C)=O)[C@@H](OC(C)=O)[C@@H](O[C@H]7[C@H](OC(C)=O)[C@@H](OC(C)=O)[C@@H](O[C@H]8[C@H](OC(C)=O)[C@@H](OC(C)=O)[C@@H](O[C@H]1[C@H](OC(C)=O)[C@H]2OC(C)=O)O[C@@H]8COC(C)=O)O[C@@H]7COC(C)=O)O[C@@H]6COC(C)=O)O[C@@H]5Cn1cc(CO[C@H]2CC[C@]5(C)[C@H]6C(=O)C=C7[C@@H]8C[C@@](C)(C(=O)OCc9ccccc9)CC[C@]8(C)CC[C@@]7(C)[C@]6(C)CC[C@H]5C2(C)C)nn1)O[C@@H]4COC(C)=O)O[C@@H]3COC(C)=O`, in the data set with MDCK, the Activity result was “Non-Toxic”.
On to `CC1(C)[C@@H](O)CC[C@]2(C)[C@H]3C(=O)C=C4[C@@H]5C[C@@](C)(C(=O)Nc6ccc(-c7cn(C[C@H]8O[C@@H]9O[C@H]%10[C@H](O)[C@@H](O)[C@@H](O[C@H]%11[C@H](O)[C@@H](O)[C@@H](O[C@H]%12[C@H](O)[C@@H](O)[C@@H](O[C@H]%13[C@H](O)[C@@H](O)[C@@H](O[C@H]%14[C@H](O)[C@@H](O)[C@@H](O[C@H]%15[C@H](O)[C@@H](O)[C@@H](O[C@H]8[C@H](O)[C@H]9O)O[C@@H]%15CO)O[C@@H]%14CO)O[C@@H]%13CO)O[C@@H]%12CO)O[C@@H]%11CO)O[C@@H]%10CO)nn7)cc6)CC[C@]5(C)CC[C@@]4(C)[C@]3(C)CC[C@@H]12`, for which the Activity result in the data set with MDCK is recorded as “Non-Toxic”.
On to `CC(=O)OC[C@H]1O[C@@H]2O[C@H]3[C@H](OC(C)=O)[C@@H](OC(C)=O)[C@@H](O[C@H]4[C@H](OC(C)=O)[C@@H](OC(C)=O)[C@@H](O[C@H]5[C@H](OC(C)=O)[C@@H](OC(C)=O)[C@@H](O[C@H]6[C@H](OC(C)=O)[C@@H](OC(C)=O)[C@@H](O[C@H]7[C@H](OC(C)=O)[C@@H](OC(C)=O)[C@@H](O[C@H]8[C@H](OC(C)=O)[C@@H](OC(C)=O)[C@@H](O[C@H]1[C@H](OC(C)=O)[C@H]2OC(C)=O)O[C@@H]8COC(C)=O)O[C@@H]7COC(C)=O)O[C@@H]6COC(C)=O)O[C@@H]5Cn1cc(COCCNC(=O)[C@@]2(C)CC[C@]5(C)CC[C@]6(C)C(=CC(=O)[C@@H]7[C@@]8(C)CC[C@H](O)C(C)(C)[C@@H]8CC[C@]76C)[C@@H]5C2)nn1)O[C@@H]4COC(C)=O)O[C@@H]3COC(C)=O`, for which the outcome in the data set on Influenza A virus was Active. Besides, the Activity result in the data set with MDCK is recorded as “Non-Toxic”.
For `CC(=O)OC[C@H]1O[C@@H]2O[C@H]3[C@H](O)[C@@H](O)[C@@H](O[C@H]4[C@H](O)[C@@H](O)[C@@H](O[C@H]5[C@H](O)[C@@H](O)[C@@H](O[C@H]6[C@H](O)[C@@H](O)[C@@H](O[C@H]7[C@H](O)[C@@H](O)[C@@H](O[C@H]8[C@H](O)[C@@H](O)[C@@H](O[C@H]1[C@H](O)[C@H]2O)O[C@@H]8CO)O[C@@H]7CO)O[C@@H]6CO)O[C@@H]5CO)O[C@@H]4CO)O[C@@H]3Cn1cc(CN2CCN(CCNC(=O)[C@@]3(C)CC[C@]4(C)CC[C@]5(C)C(=CC(=O)[C@@H]6[C@@]7(C)CC[C@H](O)C(C)(C)[C@@H]7CC[C@]65C)[C@@H]4C3)CC2)nn1` the same measures were “inactive” and “Non-Toxic”.
For `CC1(C)[C@@H](O)CC[C@]2(C)[C@H]3C(=O)C=C4[C@@H]5C[C@@](C)(C(=O)NCCOCCOCCOCCOCCOCCOCc6cn(C[C@H]7O[C@@H]8O[C@H]9[C@H](O)[C@@H](O)[C@@H](O[C@H]%10[C@H](O)[C@@H](O)[C@@H](O[C@H]%11[C@H](O)[C@@H](O)[C@@H](O[C@H]%12[C@H](O)[C@@H](O)[C@@H](O[C@H]%13[C@H](O)[C@@H](O)[C@@H](O[C@H]%14[C@H](O)[C@@H](O)[C@@H](O[C@H]7[C@H](O)[C@H]8O)O[C@@H]%14CO)O[C@@H]%13CO)O[C@@H]%12CO)O[C@@H]%11CO)O[C@@H]%10CO)O[C@@H]9CO)nn6)CC[C@]5(C)CC[C@@]4(C)[C@]3(C)CC[C@@H]12` the same measures were “Active” and “Non-Toxic”.
For `CC1(C)[C@@H](O)CC[C@]2(C)[C@H]3C(=O)C=C4[C@@H]5C[C@@](C)(C(=O)NCc6cn(C[C@H]7O[C@@H]8O[C@H]9[C@H](O)[C@@H](O)[C@@H](O[C@H]%10[C@H](O)[C@@H](O)[C@@H](O[C@H]%11[C@H](O)[C@@H](O)[C@@H](O[C@H]%12[C@H](O)[C@@H](O)[C@@H](O[C@H]%13[C@H](O)[C@@H](O)[C@@H](O[C@H]%14[C@H](O)[C@@H](O)[C@@H](O[C@H]7[C@H](O)[C@H]8O)O[C@@H]%14CO)O[C@@H]%13CO)O[C@@H]%12CO)O[C@@H]%11CO)O[C@@H]%10CO)O[C@@H]9CO)nn6)CC[C@]5(C)CC[C@@]4(C)[C@]3(C)CC[C@@H]12`, in that order: “Active” and “Non-Toxic”.
Consider `CC(=O)OC[C@H]1O[C@@H]2O[C@H]3[C@H](O)[C@@H](O)[C@@H](O[C@H]4[C@H](O)[C@@H](O)[C@@H](O[C@H]5[C@H](O)[C@@H](O)[C@@H](O[C@H]6[C@H](O)[C@@H](O)[C@@H](O[C@H]7[C@H](O)[C@@H](O)[C@@H](O[C@H]8[C@H](O)[C@@H](O)[C@@H](O[C@H]1[C@H](O)[C@H]2O)O[C@@H]8CO)O[C@@H]7CO)O[C@@H]6CO)O[C@@H]5CO)O[C@@H]4Cn1cc(COCCOCCNC(=O)[C@@]2(C)CC[C@]4(C)CC[C@]5(C)C(=CC(=O)[C@@H]6[C@@]7(C)CC[C@H](O)C(C)(C)[C@@H]7CC[C@]65C)[C@@H]4C2)nn1)O[C@@H]3COC(C)=O`, for which the outcome with Influenza A virus was Active. The Activity entry in the data set with MDCK is recorded as “Non-Toxic”.
Turning to `COC[C@H]1O[C@@H]2O[C@H]3[C@H](OC)[C@@H](OC)[C@@H](O[C@H]4[C@H](OC)[C@@H](OC)[C@@H](O[C@H]5[C@H](OC)[C@@H](OC)[C@@H](O[C@H]6[C@H](OC)[C@@H](OC)[C@@H](O[C@H]7[C@H](OC)[C@@H](OC)[C@@H](O[C@H]8[C@H](OC)[C@@H](OC)[C@@H](O[C@H]1[C@H](OC)[C@H]2OC)O[C@@H]8COC)O[C@@H]7COC)O[C@@H]6COC)O[C@@H]5Cn1cc(CNC(=O)[C@@]2(C)CC[C@]5(C)CC[C@]6(C)C(=CC(=O)[C@@H]7[C@@]8(C)CC[C@H](O)C(C)(C)[C@@H]8CC[C@]76C)[C@@H]5C2)nn1)O[C@@H]4COC)O[C@@H]3COC`, in the data set on MDCK, the Activity result is on record as “Toxic”.
On the same count and under the same terms, to `CC(=O)OC[C@H]1O[C@@H]2O[C@H]3[C@H](OC(C)=O)[C@@H](OC(C)=O)[C@@H](O[C@H]4[C@H](OC(C)=O)[C@@H](OC(C)=O)[C@@H](O[C@H]5[C@H](OC(C)=O)[C@@H](OC(C)=O)[C@@H](O[C@H]6[C@H](OC(C)=O)[C@@H](OC(C)=O)[C@@H](O[C@H]7[C@H](OC(C)=O)[C@@H](OC(C)=O)[C@@H](O[C@H]8[C@H](OC(C)=O)[C@@H](OC(C)=O)[C@@H](O[C@H]1[C@H](OC(C)=O)[C@H]2OC(C)=O)O[C@@H]8COC(C)=O)O[C@@H]7COC(C)=O)O[C@@H]6COC(C)=O)O[C@@H]5Cn1cc(CO[C@H]2CC[C@]5(C)[C@H]6C(=O)C=C7[C@@H]8C[C@@](C)(C(=O)O)CC[C@]8(C)CC[C@@]7(C)[C@]6(C)CC[C@H]5C2(C)C)nn1)O[C@@H]4COC(C)=O)O[C@@H]3COC(C)=O` belongs “Non-Toxic”.
